Tests used:
[1] = Inhibition of AKT-mediated GSK3-beta phosphorylation in human BT474 cells by mechanistic assay; type: cell-based; conditions: BT-474
How it was run: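 Cellular mechanistic assay in BT474 cells measuring inhibition of GSK3β phosphorylation, reported as IC50.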

[2] = target: RAC-alpha serine/threonine-protein kinase (Homo sapiens, UniProt P31749); assay: Inhibition of AKT1
How it was run: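 AKT1 enzyme IC50 from the standard high-throughput AKT enzyme assay.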

LNCaP = assay: Cytotoxicity against human LNCAP cells; type: functional, cell-based
How it was run: (§1)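 Inhibition of cell proliferation, reported as IC50. AKT-sensitive lines were BT474 and LNCaP; HFF was the non-tumour-derived line.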

HFF = assay: Cytotoxicity against human HFF cells; type: cell-based; how it was run: as §1
BT-474 = assay: Cytotoxicity against human BT474 cells; type: functional, cell-based; how it was run: as §1
[3] = target: RAC-gamma serine/threonine-protein kinase (Homo sapiens, UniProt Q9Y243); assay: Inhibition of AKT3
[4] = target: Serine/threonine-protein kinase pim-1 (Homo sapiens, UniProt P11309); assay: Inhibition of PIM1
[5] = target: Glycogen synthase kinase-3 beta (Homo sapiens, UniProt P49841); assay: Inhibition of GSK3-beta
Mus musculus = assay: Inhibition of GSK3-beta phosphorylation in human BT474 xenografted ip dosed mouse after 4 hrs administered once relative to control; type: functional, organism-based
How it was run: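 BT474 tumour-bearing xenograft mice received a single ip injection at 6.25, 12.5 or 25 mg/kg. Vehicle was 5% dextrose, pH 4.0. Tumours were harvested 4 h post-dose and pGSK3β levels compared with the vehicle group.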

[6] = target: MAP kinase-activated protein kinase 2 (Homo sapiens, UniProt P49137); assay: Inhibition of MAPKAPK2
[7] = target: Protein kinase C alpha type (Homo sapiens, UniProt P17252); assay: Inhibition of PKCalpha
[8] = target: Epidermal growth factor receptor (Homo sapiens, UniProt P00533)
[9] = Half life in rat at 10 mg/kg, po after 24 hrs; type: ADME, organism-based; parameters: dose 10 mg/kg, route oral; conditions: in vivo
How it was run: (§2)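 iv/po crossover pharmacokinetic study in conscious male rats, n = 3. Dosing was 2 mg/kg iv and 10 mg/kg po.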

[10] = Cmax in rat at 2 mg/kg, iv after 24 hrs; type: ADME, organism-based; parameters: dose 2 mg/kg, route intravenous; conditions: in vivo; how it was run: as §2
[11] = (§3) Oral bioavailability in rat at 10 mg/kg after 24 hrs; type: ADME, organism-based; conditions: in vivo; how it was run: as §2
[12] = Half life in rat at 2 mg/kg, iv after 24 hrs; type: ADME, organism-based; parameters: dose 2 mg/kg, route intravenous; conditions: in vivo; how it was run: as §2
[13] = (§4) AUC (0 to t) in rat at 2 mg/kg, iv after 24 hrs; type: ADME, organism-based, Plasma; parameters: time < 24 hr, dose 2 mg/kg, route intravenous; conditions: plasma; how it was run: as §2
[14] = (§5) AUC (0 to t) in rat at 10 mg/kg, po after 24 hrs; type: ADME, organism-based, Plasma; parameters: time < 24 hr, dose 10 mg/kg, route oral; conditions: plasma; how it was run: as §2
[15] = Clearance in rat at 2 mg/kg, iv after 24 hrs; type: ADME, organism-based; parameters: dose 2 mg/kg, route intravenous; conditions: in vivo; how it was run: as §2
[16] = Cmax in rat at 10 mg/kg, po after 24 hrs; type: ADME, organism-based; parameters: dose 10 mg/kg, route oral; conditions: in vivo; how it was run: as §2
Rattus norvegicus [17] = assay: as §3; type: ADME, organism-based; conditions: in vivo, 24 h; how it was run: as §2
Rattus norvegicus [18] = assay: as §4; type: ADME, organism-based, Plasma; parameters: time < 24 hr, dose 2 mg/kg, route intravenous; conditions: in vivo, 24 h; how it was run: as §2
Rattus norvegicus [19] = assay: as §5; type: ADME, organism-based, Plasma; parameters: time < 24 hr, dose 10 mg/kg, route oral; conditions: in vivo, 24 h; how it was run: as §2

RAC-gamma serine/threonine-protein kinase, sequence (Q9Y243 whole entry): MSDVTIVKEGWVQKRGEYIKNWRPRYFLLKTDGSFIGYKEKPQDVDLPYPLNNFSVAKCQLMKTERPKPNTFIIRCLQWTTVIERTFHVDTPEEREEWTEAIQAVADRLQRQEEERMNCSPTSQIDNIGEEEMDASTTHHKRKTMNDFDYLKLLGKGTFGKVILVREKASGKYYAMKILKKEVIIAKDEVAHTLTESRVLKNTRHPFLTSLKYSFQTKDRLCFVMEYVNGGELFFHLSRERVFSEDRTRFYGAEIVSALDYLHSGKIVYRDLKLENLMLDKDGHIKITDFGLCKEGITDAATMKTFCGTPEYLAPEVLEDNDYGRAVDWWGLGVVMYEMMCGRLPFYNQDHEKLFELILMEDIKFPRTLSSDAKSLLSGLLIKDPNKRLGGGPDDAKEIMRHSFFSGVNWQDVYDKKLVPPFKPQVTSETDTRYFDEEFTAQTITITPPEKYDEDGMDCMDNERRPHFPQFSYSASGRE
RAC-alpha serine/threonine-protein kinase, sequence (P31749 whole entry): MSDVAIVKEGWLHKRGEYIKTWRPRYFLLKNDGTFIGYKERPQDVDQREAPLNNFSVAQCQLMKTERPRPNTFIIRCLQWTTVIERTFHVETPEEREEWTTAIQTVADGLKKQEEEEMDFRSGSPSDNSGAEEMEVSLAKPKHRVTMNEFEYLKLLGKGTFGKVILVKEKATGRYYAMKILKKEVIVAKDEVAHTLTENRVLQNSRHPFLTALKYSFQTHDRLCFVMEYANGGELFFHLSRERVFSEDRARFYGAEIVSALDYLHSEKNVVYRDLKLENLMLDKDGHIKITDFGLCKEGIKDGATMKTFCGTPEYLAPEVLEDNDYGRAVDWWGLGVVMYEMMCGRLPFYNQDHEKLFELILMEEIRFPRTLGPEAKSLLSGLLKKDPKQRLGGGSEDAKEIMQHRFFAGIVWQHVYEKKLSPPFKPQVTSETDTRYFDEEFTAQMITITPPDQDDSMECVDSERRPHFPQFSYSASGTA
Epidermal growth factor receptor, sequence (P00533 whole entry): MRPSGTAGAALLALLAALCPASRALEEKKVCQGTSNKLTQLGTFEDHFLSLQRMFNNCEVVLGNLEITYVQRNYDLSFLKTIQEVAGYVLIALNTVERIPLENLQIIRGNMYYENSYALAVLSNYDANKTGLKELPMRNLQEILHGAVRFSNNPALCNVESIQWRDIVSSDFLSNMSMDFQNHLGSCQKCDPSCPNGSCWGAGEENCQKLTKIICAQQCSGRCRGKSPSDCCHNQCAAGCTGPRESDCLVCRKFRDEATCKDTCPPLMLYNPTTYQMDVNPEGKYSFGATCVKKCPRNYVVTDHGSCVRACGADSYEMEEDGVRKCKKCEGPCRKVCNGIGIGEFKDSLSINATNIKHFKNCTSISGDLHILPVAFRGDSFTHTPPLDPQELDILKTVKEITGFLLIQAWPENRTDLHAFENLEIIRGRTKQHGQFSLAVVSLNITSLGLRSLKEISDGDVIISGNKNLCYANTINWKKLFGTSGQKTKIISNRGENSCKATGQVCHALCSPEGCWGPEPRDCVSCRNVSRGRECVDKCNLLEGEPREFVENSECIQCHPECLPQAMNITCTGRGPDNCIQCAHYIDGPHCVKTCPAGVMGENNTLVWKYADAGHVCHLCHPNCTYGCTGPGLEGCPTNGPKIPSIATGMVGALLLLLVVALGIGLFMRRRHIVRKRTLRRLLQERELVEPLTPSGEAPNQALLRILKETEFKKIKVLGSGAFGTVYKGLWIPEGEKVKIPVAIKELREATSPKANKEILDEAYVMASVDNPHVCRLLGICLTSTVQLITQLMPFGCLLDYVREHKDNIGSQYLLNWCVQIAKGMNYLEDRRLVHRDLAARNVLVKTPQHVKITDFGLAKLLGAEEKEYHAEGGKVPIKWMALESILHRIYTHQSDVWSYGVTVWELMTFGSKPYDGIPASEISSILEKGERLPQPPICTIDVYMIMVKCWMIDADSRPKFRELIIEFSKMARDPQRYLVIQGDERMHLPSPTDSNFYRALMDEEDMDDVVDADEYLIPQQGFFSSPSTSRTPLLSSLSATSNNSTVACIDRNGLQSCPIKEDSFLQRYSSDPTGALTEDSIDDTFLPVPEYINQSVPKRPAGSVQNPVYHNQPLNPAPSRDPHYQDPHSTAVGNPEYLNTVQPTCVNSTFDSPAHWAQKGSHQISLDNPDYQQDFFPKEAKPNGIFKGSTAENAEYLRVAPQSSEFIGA
Glycogen synthase kinase-3 beta, sequence (P49841 whole entry): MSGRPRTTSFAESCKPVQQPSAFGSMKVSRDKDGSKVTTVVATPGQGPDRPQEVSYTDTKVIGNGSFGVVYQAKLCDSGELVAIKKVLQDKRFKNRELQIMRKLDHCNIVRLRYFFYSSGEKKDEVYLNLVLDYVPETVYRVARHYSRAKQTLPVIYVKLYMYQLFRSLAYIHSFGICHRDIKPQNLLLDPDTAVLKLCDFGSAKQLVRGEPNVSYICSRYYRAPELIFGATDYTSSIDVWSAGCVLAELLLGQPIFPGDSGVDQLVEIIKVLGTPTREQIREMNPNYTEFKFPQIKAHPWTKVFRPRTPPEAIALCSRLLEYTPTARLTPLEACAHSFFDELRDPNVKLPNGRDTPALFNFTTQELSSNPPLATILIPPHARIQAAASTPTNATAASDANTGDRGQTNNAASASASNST
Serine/threonine-protein kinase pim-1, sequence (P11309 whole entry): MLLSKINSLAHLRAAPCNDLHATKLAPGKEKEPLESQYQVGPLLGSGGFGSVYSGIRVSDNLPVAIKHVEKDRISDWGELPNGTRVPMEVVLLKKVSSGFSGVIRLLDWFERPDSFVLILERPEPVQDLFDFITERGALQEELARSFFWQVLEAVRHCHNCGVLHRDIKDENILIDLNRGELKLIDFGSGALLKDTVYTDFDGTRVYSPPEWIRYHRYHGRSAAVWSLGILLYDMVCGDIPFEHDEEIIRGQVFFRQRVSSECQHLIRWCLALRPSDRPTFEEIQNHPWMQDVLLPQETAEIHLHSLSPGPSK
MAP kinase-activated protein kinase 2, sequence (P49137 whole entry): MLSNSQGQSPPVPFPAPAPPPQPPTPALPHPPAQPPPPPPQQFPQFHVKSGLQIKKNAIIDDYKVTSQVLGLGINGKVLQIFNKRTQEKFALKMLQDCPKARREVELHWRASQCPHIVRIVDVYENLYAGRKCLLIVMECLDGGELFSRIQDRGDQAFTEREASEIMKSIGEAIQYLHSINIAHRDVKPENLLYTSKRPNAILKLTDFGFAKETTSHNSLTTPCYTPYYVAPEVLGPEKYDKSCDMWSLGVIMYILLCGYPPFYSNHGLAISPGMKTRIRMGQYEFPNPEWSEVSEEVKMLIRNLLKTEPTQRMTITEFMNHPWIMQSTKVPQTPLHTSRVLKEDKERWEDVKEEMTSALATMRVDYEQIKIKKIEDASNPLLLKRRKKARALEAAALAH

| Compound | IC50 [1] [nM] | IC50 [2] [nM] | Ki [2] [nM] | IC50 (LNCaP) [nM] | IC50 (HFF) [nM] | IC50 (BT-474) [nM] | IC50 [3] [nM] | further results |
| --- | --- | --- | --- | --- | --- | --- | --- | --- |
| NCCC(NC(=O)c1cc(Br)c(-c2ccnc3[nH]ccc23)s1)c1ccccc1 (stereo unspecified) | 1500 | 8 | – | – | – | – | – | – |
| CNCC(Cc1ccccc1)NC(=O)c1cc(Br)c(-c2ccnc3[nH]ccc23)s1 (stereo unspecified) | 260 | 2 | – | – | – | – | – | – |
| CN(C)CC(NC(=O)c1cc(Br)c(-c2ccnc3[nH]ccc23)s1)c1ccccc1 (stereo unspecified) | > 10000 | 20 | – | – | – | – | – | – |
| NCC(NC(=O)c1cc(-c2c[nH]c3ncccc23)cs1)c1ccccc1 (stereo unspecified) | 1100 | 25 | – | – | – | – | – | – |
| NCC(NC(=O)c1cc(-c2ccnc3[nH]ccc23)cs1)c1ccccc1 (stereo unspecified) | 1000 | 40 | – | – | – | – | – | – |
| NC[C@H](Cc1ccc(F)cc1)NC(=O)c1cc(Br)c(-c2ccnc3[nH]ccc23)s1 | 180 | 1 | 0.06 | 66 | 490 | 500 | 2 | – |
| NC[C@H](Cc1ccccc1C(F)(F)F)NC(=O)c1cc(Br)c(-c2ccnc3[nH]ccc23)s1 | 50 | 3 | 0.05 | 24 | 730 | 60 | 2 | – |
| NC[C@H](CC1CCCCC1)NC(=O)c1cc(Br)c(-c2ccnc3[nH]ccc23)s1 | 1900 | 1 | 0.79 | 440 | – | 2600 | 3 | – |
| NCC(NC(=O)c1cc(-c2cccnc2)c(-c2ccnc3[nH]ccc23)s1)c1ccccc1 (stereo unspecified) | 6000 | 63 | – | – | – | – | – | – |
| NC[C@H](Cc1ccc(C(F)(F)F)cc1)NC(=O)c1cc(Br)c(-c2ccnc3[nH]ccc23)s1 | 2000 | 2 | 2 | 440 | 1300 | 1200 | 3 | – |
| NC[C@@H](Cc1ccccc1)NC(=O)c1cc(Br)c(-c2ccnc3[nH]ccc23)s1 | 6000 | 32 | 20 | 2700 | 1900 | 4500 | 40 | – |
| NCC(C(=O)Nc1ccc(-c2ccnc3[nH]ccc23)s1)c1ccccc1 (stereo unspecified) | 560 | 3 | – | – | – | – | – | – |
| NCC(NC(=O)c1cc(-c2ccccc2)c(-c2ccnc3[nH]ccc23)s1)c1ccccc1 (stereo unspecified) | 10000 | 50 | – | – | – | – | – | – |
| NCC(CNc1ccc(-c2ccnc3[nH]ccc23)s1)c1ccccc1 (stereo unspecified) | > 10000 | 250 | – | – | – | – | – | – |
| NC[C@H](Cc1cccc(F)c1)NC(=O)c1cc(Br)c(-c2ccnc3[nH]ccc23)s1 | 90 | 1 | 0.03 | 18 | 260 | 240 | – | IC50 [4]: 794 nM; IC50 [5]: 20 µM; Activity (Mus musculus): Dose-dependent effect; IC50 [6]: 2500 nM; IC50 [7]: 40 nM; IC50 [8]: 10 µM |
| NCCCC(NC(=O)c1cc(Br)c(-c2ccnc3[nH]ccc23)s1)c1ccccc1 (stereo unspecified) | 4800 | 20 | – | – | – | – | – | – |
| NCC(NC(=O)c1cc(C2CC2)c(-c2ccnc3[nH]ccc23)s1)c1ccccc1 (stereo unspecified) | 800 | 6 | – | – | – | – | – | – |
| NCC(C(=O)Nc1cc(Br)c(-c2ccnc3[nH]ccc23)s1)c1ccccc1 (stereo unspecified) | 4700 | 25 | – | – | – | – | – | – |

| Compound | IC50 [1] [nM] | IC50 [2] [nM] | Ki [2] [nM] | IC50 (LNCaP) [nM] | IC50 (HFF) [nM] | IC50 (BT-474) [nM] | IC50 [3] [nM] | further results |
| --- | --- | --- | --- | --- | --- | --- | --- | --- |
| NCC(NC(=O)c1ccc(-c2c[nH]c3ncccc23)s1)c1ccccc1 (stereo unspecified) | 240 | 16 | – | – | – | – | – | – |
| NCC(NC(=O)c1cc(Br)c(-c2ccnc3[nH]ccc23)s1)c1ccccc1 (racemic) | 500 | 8 | 20 | 750 | 1200 | 4000 | 20 | half-life [9]: 246 min; Cmax [10]: 1800 ng/mL; bioavailability [11]: 32%; half-life [12]: 216 min; AUC(0-t) at 24 h [13]: 3250 ng·h/mL; AUC(0-t) at 24 h [14]: 3400 ng·h/mL; clearance [15]: 16.7 mL/min/kg; Cmax [16]: 550 ng/mL |
| NC[C@H](Cc1ccncc1)NC(=O)c1cc(Br)c(-c2ccnc3[nH]ccc23)s1 | 1900 | – | 2 | 750 | 3600 | 2300 | – | – |
| NCCNC(=O)c1cc(Br)c(-c2ccnc3[nH]ccc23)s1 | > 10000 | 158 | – | – | – | – | – | – |
| NC(CNC(=O)c1cc(Br)c(-c2ccnc3[nH]ccc23)s1)c1ccccc1 (stereo unspecified) | > 10000 | 40 | – | – | – | – | – | – |
| NC[C@H](Cc1ccccc1F)NC(=O)c1cc(Br)c(-c2ccnc3[nH]ccc23)s1 | 220 | 1 | – | 39 | 260 | 120 | 2 | – |
| CNCC(NC(=O)c1cc(Br)c(-c2ccnc3[nH]ccc23)s1)c1ccccc1 (stereo unspecified) | 780 | 3 | – | – | – | – | – | – |
| COc1ccc(C[C@@H](CN)NC(=O)c2cc(Br)c(-c3ccnc4[nH]ccc34)s2)cc1 | 1000 | 3 | 5 | 720 | 890 | 1900 | 2 | – |
| NCC(NC(=O)c1cc(-c2cn[nH]c2)c(-c2ccnc3[nH]ccc23)s1)c1ccccc1 (stereo unspecified) | 2500 | 63 | – | – | – | – | – | – |
| NC[C@H](Cc1ccccc1)NC(=O)c1cc(Br)c(-c2ccnc3[nH]ccc23)s1 | 100 | 1 | 0.06 | 21 | 90 | 230 | 2 | – |
| CCNCC(Cc1ccccc1)NC(=O)c1cc(Br)c(-c2ccnc3[nH]ccc23)s1 (stereo unspecified) | 1100 | 4 | – | – | – | – | – | – |
| NCC(NC(=O)c1ccc(-c2ccnc3[nH]ccc23)s1)c1ccccc1 (stereo unspecified) | 190 | 6 | – | – | – | – | – | – |
| CC(C)NCC(Cc1ccccc1)NC(=O)c1cc(Br)c(-c2ccnc3[nH]ccc23)s1 (stereo unspecified) | 2100 | 10 | – | – | – | – | – | – |
| Cc1cc(C(=O)NC(CN)c2ccccc2)sc1-c1ccnc2[nH]ccc12 (stereo unspecified) | 120 | 8 | – | – | – | – | – | – |
| NC[C@H](Cc1cccc(C(F)(F)F)c1)NC(=O)c1cc(Br)c(-c2ccnc3[nH]ccc23)s1 | 170 | 1 | 0.1 | 78 | 530 | 60 | 1 | – |
| NCC(NCc1ccc(-c2ccnc3[nH]ccc23)s1)c1ccccc1 (stereo unspecified) | > 10000 | 100 | – | – | – | – | – | – |
| NCC(Cc1ccccc1)NC(=O)c1cc(Br)c(-c2ccnc3[nH]ccc23)s1 (racemic) | 80 | 1 | 0.04 | 45 | 410 | 200 | 3 | Cmax [10]: 712 ng/mL; F (Rattus norvegicus [17]): 38%; half-life [12]: 228 min; AUC (Rattus norvegicus [18]): 893 ng·h/mL; AUC (Rattus norvegicus [19]): 664 ng·h/mL; clearance [15]: 49 mL/min/kg; Cmax [16]: 248 ng/mL |

— ChEMBL document CHEMBL1153968, “Discovery of 5-pyrrolopyridinyl-2-thiophenecarboxamides as potent AKT kinase inhibitors” (Bioorg Med Chem Lett, 2009)
